From PMC7346264 (ACS Omega, 2020)
Values joined by “and” are separate entries in the source; they are usually repeats but may differ in a detail not shown here. Identical values can stand only once. Like-named read-outs stand apart in the source and are kept apart here. Where no end group is shown, it is not given here.

Legend:
[1] = format: in vitro ADME, human; conditions: whole blood
Procedure, shortened: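 Validation arm: fresh whole blood in EDTA or BD P100 tubes, equilibrated 30 min at 4 °C. Spiked with four peptides not used in training, 10 nM each (final). Aliquots taken at 0–7.5 h and centrifuged 1800g for 10 min. Plasma deproteinised with acidified acetonitrile, then quantified by UPLC–MS/MS MRM. Decay constant taken from the ln-linear slope. T50/T90 derived assuming first-order kinetics, SEM by error propagation.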

[2] = format: in vitro ADME, human; conditions: for original content still present / detected in plasma: after 1 month of storage at −80 °C, P100 plasma; for T90 in days (±SEM) in P100 plasma: 50 nM, T90 extrapolated
Procedure, shortened: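 Cell-free plasma from BD P100 tubes spiked with the training peptide mix, 50 nM each (final). Aliquots stored at 4, −35 or −80 °C for up to 1 month. Sampled before storage and at 1, 7 and 30 days. Each 50 µL sample was acidified-acetonitrile precipitated, sonicated, boiled and centrifuged, then run by UPLC–MS/MS. Content normalised to baseline. T90 extrapolated from first-order decay fits.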

[3] = format: in vitro ADME, human; conditions: time frame of 7.5 h, at both 4 and 21 °C, all tubes
Procedure, shortened: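 Fresh donor whole blood, in EDTA, EDTA plus protease-inhibitor cocktail (1:100 final), BD P100 or BD P800 tubes, held 30 min at 4, 21 or 37 °C. Then spiked with peptide mix at 10 nM each (final). Sampled at 0, 2.5, 5 and 7.5 h and centrifuged. Plasma acetonitrile/formic acid precipitated and analysed by amide UPLC–ESI(+)–MS/MS MRM. T0-normalised ln areas fitted first-order (λ). T50/T90 reported ±SEM by error propagation, n = 4.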

[4] = external validation, P100 tube, 4 °C
[5] = head-to-head comparison, EDTA sampling tube at 4 °C
[6] = head-to-head comparison, P100 sampling tube at 4 °C
[7] = storage at 4 °C, n = 4, up to 1 month
[8] = storage at −35 °C, n = 4, thawed once, up to 1 month
[9] = storage at −80 °C, n = 4, thawed once, up to 1 month

| Substance | T50 [±SEM] [1, 4] | T90 [±SEM] (time where 90% of the peptide is still present) [1, 4] | decay constant (λ) [±SEM] [1, 4] | original content still present / detected in plasma [2] | T90 in days (±SEM) in P100 plasma [2, 7] | T90 in days (±SEM) in P100 plasma [2, 8] | T90 in days (±SEM) in P100 plasma [2, 9] | other results |
| --- | --- | --- | --- | --- | --- | --- | --- | --- |
| ESRLPKIRFDFIFPRKK [Q054] | 1.87 [±0.17] h | 0.28 [±0.03] h | –0.00619 [±0.00056] |  |  |  |  |  |
| ESRVSRIILDFLFQRKK [Q055] | 1.49 [±0.12] h | 0.23 [±0.02] h | –0.00776 [±0.00064] |  |  |  |  | T50 [±SEM] [1, 5]: 1.35 [±0.33] h; T90 [±SEM] [1, 5]: 0.21 [±0.05] h; decay constant (λ) [±SEM] [1, 5]: –0.00856 [±0.0021]; T50 [±SEM] [1, 6]: 2.07 [±0.36] ^a h; T90 [±SEM] [1, 6]: 0.31 [±0.05] ^a h; decay constant (λ) [±SEM] [1, 6]: –0.00559 [±0.00098] |
| SDLPFEH [Q164, SDLPFEH] |  |  |  | more than 95% | 0.95 (±0.23) days | 33.8 (±45.91) days | 96.3 (±136.01) days |  |
| SGSLSTFFRLFNRSFTQALGK [Q176] |  |  |  | more than 95% | 0.48 (±0.02) days | 16.4 (±6.98) days | 46.4 (±64.18) days |  |
| SIFTLVA [Q184, SIFTLVA] |  |  |  | ~25% | 2.24 (±0.20) days | 2.56 (±0.21) days | 2.6 days and 2.61 (±0.23) days | degradation of the peptide in whole blood [3]: no degradation |
| SNLVECVFSLFKKCN [Q076] |  |  |  |  | 1.24 (±0.03) days | 20.4 (±13.67) days | 13.2 (±4.80) days |  |
